# Experimental data from ChEMBL document CHEMBL1127678, “Dianilinophthalimides: potent and selective, ATP-competitive inhibitors of the EGF-receptor protein tyrosine kinase” (J Med Chem, 1994).
# pIC50: −log10 of the molar value.
# What was measured:
# [1] = biological target: T1, Platelet-derived growth factor receptor (Mus musculus, UniProt P05622+P26618); assay: (§1) Inhibition of PDGF-dependent autophosphorylation of PDGF-R in mouse BALB/c3T3 cells; format: functional, cell-based
# Protein kinase C (PKC) = assay: Inhibitory activity was determined against protein kinase C (PKC) from porcine brain; set-up: species or system Sus scrofa
# [2] = biological target: Tyrosine-protein kinase ABL (Homo sapiens, UniProt P00519+P42684); assay: Inhibitory activity against v-abl tyrosine kinase; format: protein assay
# [3] = biological target: cAMP-dependent protein kinase alpha-catalytic subunit (Oryctolagus cuniculus, UniProt Q95J97); assay: Inhibitory activity was determined against protein kinase A (PKA) of rabbit
# How it was run: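 PKA from rabbit muscle, kemptide (0.1 mg/mL) as substrate; compounds in DMSO (1% final).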
# [4] = biological target: T1, Platelet-derived growth factor receptor; assay: as §1; format: functional, cell-based; remark: listed apart in the source
# How it was run: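 Confluent BALB/c 3T3 cells (collagen-coated wells, 3–5 days, no medium change) in DMEM with 1 mg/mL BSA; serially diluted compound for 2 h, then PDGF 50 ng/mL for 10 min. Cells were methanol-fixed, and phosphotyrosine was detected by ELISA (anti-pTyr 4G10, ABC-AP, p-nitrophenyl phosphate, 405 nm).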
# [5] = biological target: Proto-oncogene tyrosine-protein kinase Src (Homo sapiens, UniProt P12931); assay: Inhibitory activity against c-src tyrosine kinase
# [6] = Inhibition of BALB/MK mouse epidermal keratinocyte proliferation; format: functional
# How it was run: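 Mouse BALB/MK keratinocytes (EGF-dependent; kept in calcium-free DMEM/HAM's F12 1:1 with 5% FCS and EGF 5 ng/mL), 10^4 cells/well, seeded and incubated overnight. Serial dilutions added in DMSO (1% final), then 5-day incubation. Cell number by methylene blue staining.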
# [7] = biological target: Epidermal growth factor receptor (Homo sapiens, UniProt P00533); assay: Inhibitory activity against recombinant tyrosine kinase EGF-R (EGF-R ICD)
# Epidermal growth factor receptor, sequence (P00533 whole entry): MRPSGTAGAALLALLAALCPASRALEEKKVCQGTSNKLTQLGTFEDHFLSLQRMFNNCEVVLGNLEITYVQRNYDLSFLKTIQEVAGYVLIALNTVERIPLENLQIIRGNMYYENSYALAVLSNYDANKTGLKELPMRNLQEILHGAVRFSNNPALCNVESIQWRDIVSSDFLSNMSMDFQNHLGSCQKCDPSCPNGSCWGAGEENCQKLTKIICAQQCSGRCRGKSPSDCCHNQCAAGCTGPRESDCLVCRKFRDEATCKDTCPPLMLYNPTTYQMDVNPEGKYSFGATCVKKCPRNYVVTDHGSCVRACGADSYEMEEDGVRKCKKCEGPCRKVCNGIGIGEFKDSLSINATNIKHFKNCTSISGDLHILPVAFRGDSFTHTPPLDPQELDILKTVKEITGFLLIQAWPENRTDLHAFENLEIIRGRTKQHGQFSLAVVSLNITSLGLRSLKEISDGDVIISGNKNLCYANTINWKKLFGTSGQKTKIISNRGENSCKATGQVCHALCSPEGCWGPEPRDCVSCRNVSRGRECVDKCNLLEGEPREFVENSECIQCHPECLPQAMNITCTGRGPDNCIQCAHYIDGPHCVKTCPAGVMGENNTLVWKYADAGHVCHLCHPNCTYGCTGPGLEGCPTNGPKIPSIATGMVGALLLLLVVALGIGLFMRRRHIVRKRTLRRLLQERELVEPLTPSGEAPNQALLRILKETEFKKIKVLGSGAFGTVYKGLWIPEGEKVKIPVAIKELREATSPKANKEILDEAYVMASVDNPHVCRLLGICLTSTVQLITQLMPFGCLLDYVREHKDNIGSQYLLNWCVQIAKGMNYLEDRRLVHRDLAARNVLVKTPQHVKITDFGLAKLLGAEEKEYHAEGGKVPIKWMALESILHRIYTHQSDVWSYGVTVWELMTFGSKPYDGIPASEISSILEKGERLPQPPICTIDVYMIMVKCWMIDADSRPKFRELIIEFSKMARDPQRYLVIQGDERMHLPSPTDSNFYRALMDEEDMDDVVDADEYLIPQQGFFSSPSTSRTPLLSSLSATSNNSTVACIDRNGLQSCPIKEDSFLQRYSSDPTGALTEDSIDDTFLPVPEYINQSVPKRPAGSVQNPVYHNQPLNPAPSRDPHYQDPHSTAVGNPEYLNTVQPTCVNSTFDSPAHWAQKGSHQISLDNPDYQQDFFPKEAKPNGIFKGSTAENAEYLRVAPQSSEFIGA
# Proto-oncogene tyrosine-protein kinase Src, sequence (P12931 2-536 limits assumed): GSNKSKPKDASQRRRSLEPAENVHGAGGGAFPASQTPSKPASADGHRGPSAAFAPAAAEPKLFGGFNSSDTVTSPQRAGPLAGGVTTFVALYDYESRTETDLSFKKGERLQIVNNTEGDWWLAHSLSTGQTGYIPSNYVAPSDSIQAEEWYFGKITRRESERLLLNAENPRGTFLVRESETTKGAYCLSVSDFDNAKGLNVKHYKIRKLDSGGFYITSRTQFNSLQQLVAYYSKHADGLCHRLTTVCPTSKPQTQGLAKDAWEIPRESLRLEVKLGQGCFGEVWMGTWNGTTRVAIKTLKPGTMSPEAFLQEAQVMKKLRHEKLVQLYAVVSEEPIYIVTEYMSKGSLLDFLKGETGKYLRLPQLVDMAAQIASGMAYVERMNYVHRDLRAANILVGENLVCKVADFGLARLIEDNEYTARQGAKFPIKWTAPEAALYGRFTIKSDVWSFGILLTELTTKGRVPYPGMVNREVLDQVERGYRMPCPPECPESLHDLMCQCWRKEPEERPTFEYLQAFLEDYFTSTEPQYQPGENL
Structure (SMILES),pIC50 [1],IC50 (Protein kinase C (PKC)) [µM],IC50 [2] [µM],pIC50 [3],pIC50 [4],pIC50 [5],pIC50 [6],pIC50 [7]
COc1ccc(Nc2cc3c(cc2Nc2ccc(OC)cc2)C(=O)NC3=O)cc1,< 4.00,460,> 50,< 3.30,–,–,–,–
COC(=O)c1cc(Nc2ccc(F)cc2)c(Nc2ccc(F)cc2)cc1C(=O)OC,–,> 500,–,< 3.30,–,–,–,–
O=C1NC(=O)c2c1c1c3ccccc3[nH]c1c1[nH]c3ccccc3c21 [STAUROSPORINE AGLYCON],–,–,–,< 5.00,–,–,–,–
O=C1NC(=O)c2cc(Nc3ccccc3)c(Nc3ccccc3)cc21 [DAPH],–,80,> 50,< 3.30,4.00,4.80,–,–
N#Cc1ccc(Nc2cc3c(cc2Nc2ccc(C#N)cc2)C(=O)NC3=O)cc1,–,> 100,–,< 3.30,–,–,–,–
CN1C(=O)c2cc(Nc3ccccc3)c(Nc3ccccc3)cc2C1=O,< 4.00,> 100,–,< 3.30,–,–,–,–
Cc1ccc(Nc2cc3c(cc2Nc2ccc(C)cc2)C(=O)NC3=O)cc1,< 4.00,> 100,> 100,< 3.30,–,< 4.00,–,–
CCN(CC)c1ccc(Nc2cc3c(cc2Nc2ccc(N(CC)CC)cc2)C(=O)NC3=O)cc1,–,> 500,> 50,< 3.30,–,< 4.00,–,–
O=C1NC(=O)c2cc(Nc3ccc(I)cc3)c(Nc3ccc(I)cc3)cc21,–,> 500,–,< 3.30,–,–,–,–
COC(=O)c1cc(Nc2ccccc2)c(Nc2ccccc2)cc1C(=O)OC,–,> 500,–,< 3.30,–,–,–,–
O=C1NC(=O)c2cc(Nc3ccc(O)cc3)c(Nc3ccc(O)cc3)cc21,–,75,12,< 3.30,–,5.10,–,–
O=C1NC(=O)c2cc3c(cc21)N(c1ccccc1)CCN3c1ccccc1,–,270,> 50,< 3.30,–,< 4.30,–,–
O=C1NC(=O)C(c2c[nH]c3ccccc23)=C1c1c[nH]c2ccccc12 [RO-316233],–,0.19,20,–,–,–,–,–
CN(c1ccccc1)c1cc2c(cc1Nc1ccccc1)C(=O)NC2=O,–,> 500,> 50,< 3.30,–,6.00,–,–
CC(=O)N(c1ccccc1)c1cc2c(cc1Nc1ccccc1)C(=O)NC2=O,< 4.00,> 100,–,< 3.30,–,–,–,–
CN(c1ccccc1)c1cc2c(cc1N(C)c1ccccc1)C(=O)NC2=O,–,> 500,> 50,< 3.30,–,< 4.00,–,–
O=C1c2cc(Nc3ccccc3)c(Nc3ccccc3)cc2C(=O)N1c1ccccc1,< 4.00,> 100,–,< 3.30,–,–,< 4.30,–
COc1ccc(Nc2cc3c(cc2Nc2ccccc2)C(=O)NC3=O)cc1,< 4.00,> 100,> 100,< 3.30,–,4.19,–,–
O=C1NC(=O)c2cc(Sc3ccccc3)c(Sc3ccccc3)cc21,–,> 50,–,< 3.30,–,–,–,–
O=C1NC(=O)c2cc(Nc3ccc(-c4ccccc4)cc3)c(Nc3ccc(-c4ccccc4)cc3)cc21,< 4.00,> 500,–,< 3.30,–,–,–,–
O=C1NC(=O)c2cc(NC3CCCCC3)c(NC3CCCCC3)cc21,–,> 100,> 50,< 3.30,–,< 4.30,–,< 4.30
O=C1NC(=O)c2cc(Nc3ccc(F)cc3)c(Nc3ccc(F)cc3)cc21 [CGP-53353],4.00,32,> 50,< 3.30,–,4.30,–,–
